Active and inactive are the calls of the source. No cut-off for these calls is given here.
Columns and labels:
[1] = Toxicity in CD1 mouse assessed as acute pain at 80 mg/kg/day, ip administered thrice weekly and measured at day 10; type: organism-based; details: in vivo, 72 h, time 3 day
Outline: (§1)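 Male CD-1 mice, four per group, given 80 mg/kg in PBS IP three times weekly; vehicle DMSO. Mice were euthanized when toxicity signs appeared, otherwise at day 10. Body weight was recorded at first and last dosing days. Non-fasted cardiac blood was taken after euthanasia for an automated hematology analyzer.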

[2] = target: Heat shock protein beta-1 (Homo sapiens) (UniProt P04792); experiment: Inhibition of HSP27 in human T98G cells assessed as AR accumulation in nucleus at 100 nM incubated for 12 hrs in presence of DHT by immunofluorescence analysis; type: cell-based
Heat shock protein beta-1 (Homo sapiens), sequence (P04792 whole entry): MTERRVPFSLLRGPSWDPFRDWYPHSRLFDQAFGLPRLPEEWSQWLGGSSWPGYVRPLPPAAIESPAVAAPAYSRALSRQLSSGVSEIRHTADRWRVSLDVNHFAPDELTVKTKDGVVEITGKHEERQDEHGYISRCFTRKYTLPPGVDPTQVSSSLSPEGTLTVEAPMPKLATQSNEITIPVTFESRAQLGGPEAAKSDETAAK
Outline: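 T98G cells on coverslips, 24 h after seeding, were treated 12 h with 100 nM, DHT 10 nM, or both. Cells were fixed in 4% paraformaldehyde, permeabilized with 0.1% Triton X-100 and blocked with 1% BSA. They were stained 1 h each with AR and HSP27 primary and fluorescent secondary antibodies, with DAPI for nuclei.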

U-87MG ATCC [3] = experiment: Downregulation of PSA mRNA expression in human U87 cells at 25 nM incubated for 12 hrs by qRT-PCR analysis; type: functional, cell-based
Outline: (§2)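 T98G and U87 cells, 2 × 10^5 per well, adhered overnight and were treated at 25 nM for 12 h. RNA was extracted with RiboZol and DNase I-treated. AR, PSA and NKX3.1 were measured by real-time PCR, normalized to 18S by 2−ΔΔCt, three replicates per cDNA.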

[4] = target: T1, Androgen receptor (Homo sapiens) (UniProt P10275); experiment: Inhibition of AR transcriptional activity in human T98G cells assessed as reduction in AR mRNA expression at 25 nM incubated for 12 hrs by qRT-PCR analysis; type: cell-based; outline: as §2
T1 sequence (whole entry): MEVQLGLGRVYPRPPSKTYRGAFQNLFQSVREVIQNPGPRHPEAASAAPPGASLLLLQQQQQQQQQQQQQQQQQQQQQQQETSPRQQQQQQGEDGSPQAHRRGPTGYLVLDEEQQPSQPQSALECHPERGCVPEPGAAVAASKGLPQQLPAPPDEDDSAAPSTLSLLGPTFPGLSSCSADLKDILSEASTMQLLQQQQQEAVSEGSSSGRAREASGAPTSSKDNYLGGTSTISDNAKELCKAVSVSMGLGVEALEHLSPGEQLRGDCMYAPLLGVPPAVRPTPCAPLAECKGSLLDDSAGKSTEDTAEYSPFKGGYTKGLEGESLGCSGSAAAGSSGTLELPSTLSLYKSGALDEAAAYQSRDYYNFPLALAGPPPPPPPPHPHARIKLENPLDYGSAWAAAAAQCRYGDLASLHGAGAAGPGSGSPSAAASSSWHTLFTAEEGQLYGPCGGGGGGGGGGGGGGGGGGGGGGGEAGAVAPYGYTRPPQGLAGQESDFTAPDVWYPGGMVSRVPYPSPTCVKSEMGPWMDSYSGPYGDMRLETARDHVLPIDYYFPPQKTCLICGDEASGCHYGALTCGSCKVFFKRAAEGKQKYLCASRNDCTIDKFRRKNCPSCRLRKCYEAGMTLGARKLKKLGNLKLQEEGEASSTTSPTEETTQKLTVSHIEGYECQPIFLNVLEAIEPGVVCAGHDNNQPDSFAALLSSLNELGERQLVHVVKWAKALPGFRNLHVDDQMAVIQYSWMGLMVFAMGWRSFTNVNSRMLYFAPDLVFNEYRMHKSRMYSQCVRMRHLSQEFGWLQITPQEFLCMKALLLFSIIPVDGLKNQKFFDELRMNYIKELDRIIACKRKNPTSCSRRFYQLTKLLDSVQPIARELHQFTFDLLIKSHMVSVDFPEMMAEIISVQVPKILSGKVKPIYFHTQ

Mus musculus = experiment: In vivo inhibition of HSP27 in human U87 cells xenografted in NCR nude mouse assessed as reduction in AR expression level in tumors at 20 mg/kg, po administered thrice weekly for 14 days by Western blot analysis; type: functional, organism-based; details: time 14.0 day
Outline: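 Tumors from U87 flank xenografts in male nude mice dosed at 20 mg/kg IP or orally three times weekly for 14 days. The two tumors of each mouse were pooled and homogenized in RIPA with protease inhibitors and PMSF. AR was then measured by western blot; n = 4.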

U-87MG ATCC [5] = experiment: Downregulation of NKX3.1 mRNA expression in human U87 cells at 25 nM incubated for 12 hrs by qRT-PCR analysis; type: functional, cell-based; outline: as §2
[6] = Toxicity in CD1 mouse assessed as decrease in body weight at 80 mg/kg/day, ip administered thrice weekly and measured at day 10; type: organism-based; details: in vivo, 72 h, time 3 day; outline: as §1
U-251 = experiment: Antiproliferative activity against human U-251 cells assessed as reduction in cell viability incubated for 48 hrs by MTT assay; type: functional, cell-based; details: U-251, 48 h
Outline: (§3)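 MTT assay; 3000 cells/well in RPMI 1640 or DMEM with 10% FBS, seeded 24 h, then exposed 48 h to a range of concentrations in DMSO (final ≤0.1%); vehicle controls. MTT 1 mg/mL for 2 h at 37 °C, dye dissolved in DMSO, absorbance 570 nm; eight replicates; IC50 by nonlinear regression.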

[7] = target: Heat shock protein beta-1 (Homo sapiens) (UniProt P04792); experiment: Inhibition of HSP27 (unknown origin) chaperone activity assessed as increase in DTT-induced insulin aggregation at 10 uM incubated for 5 mins in presence of alpha-crystallin followed by addition of DTT and measured for 2 hrs for every 3 mins by microplate reader analysis; details: time 125.0 min
Outline: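 Insulin aggregation assay in PBS at 10 μM, 0.1% DMSO. Insulin stock 1 mg/mL with or without α-crystallin stock 5 mg/mL was preincubated 5 min at 37 °C. Aggregation was started with DTT (1 M stock). A400 was read every 3 min for 2 h; three independent experiments, each in triplicate.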

T98G = experiment: Antiproliferative activity against human T98G cells overexpressing AR assessed as reduction in cell viability incubated for 48 hrs by MTT assay; type: functional, cell-based; outline: as §3
Bos taurus = species on record: Bos taurus; experiment: Inhibition of bovine brain tubulin polymerization measured every 1 min for 45 mins in presence of GTP by microplate reader analysis; details: dose 1-1000 nM
Outline: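 MAP-rich bovine brain tubulin, 2 mg/mL, in 80 mM PIPES pH 6.9, 2 mM MgCl2, 0.5 mM EGTA, 5% glycerol with a range of concentrations in DMSO at 37 °C. Polymerization was started with GTP (100 mM stock, 1 μL). A340 was read each minute for 45 min; three independent experiments, analysed at end reading.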

[8] = target: T1, Androgen receptor (Homo sapiens); experiment: Inhibition of AR transcriptional activity in human U87 cells assessed as reduction in AR mRNA expression at 25 nM incubated for 12 hrs by qRT-PCR analysis; type: cell-based; outline: as §2
[9] = target: Heat shock protein beta-1 (Homo sapiens) (UniProt P04792); experiment: Inhibition of HSP27 in human T98G cells assessed as reduction in AR-V7 expression level at 50 to 100 nM in presence of MG132 by Western blot analysis; type: cell-based; details: dose 50-100 nM
Outline: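 Cells were treated in six-well plates (with or without MG132 where stated), then lysed in RIPA with protease inhibitors. 50 μg protein was run on 10% SDS-PAGE and transferred to PVDF. Membranes were blocked in 5% milk/TBS-T, probed with AR or AR-V7 antibodies overnight at 4 °C, and detected by chemiluminescence. Densitometry was used; n = 3.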

inhibition [2]: inactive
inhibition [4]: Active
IC50 (U-251): 4 nM
inhibition [7]: Active
inhibition (Bos taurus): Dose-dependent effect
inhibition [8]: Active
inhibition [9]: inactive
SMILES: COc1ccc(C(=O)Nc2ccc(NS(C)(=O)=O)c(OCc3cc(OC)ccc3OC)c2)cc1
Activity [1]: Non-Toxic
inhibition (U-87MG ATCC [3]): Active
inhibition (Mus musculus): Active
inhibition (U-87MG ATCC [5]): Active
Activity [6]: Non-Toxic
IC50 (T98G): 2.01 nM
